Here are results for 14 molecules from ChEMBL document CHEMBL3856220, “Synthesis and antileishmanial activity of C7- and C12-functionalized dehydroabietylamine derivatives” (Eur J Med Chem, 2016).

Each structure is given as a SMILES string.

Data set [1] in a line: Selectivity index, ratio of CC50 for mouse J774 cells to IC50 for promastigote form of Leishmania infantum MCAN/ES/96/BCN150. The data set is classed as functional. The essentials:
(§1)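 Selectivity index computed as CC50 from the J774 resazurin viability assay divided by IC50 from the matching promastigote or intracellular amastigote resazurin assay.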

Data set [2] deals with Leishmania infantum. The data set is described as follows: Leishmanicidal activity against promastigote form of Leishmania infantum MCAN/ES/96/BCN150 after 48 hrs by resazurin dye-based fluorometric method. The data set is classed as functional. As to conditions: MCAN/ES/96/BCN150, 48 h. The essentials: (§2)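 Promastigotes grown in Schneider's medium with 10% heat-inactivated FBS at 26 °C. 2.5×10^5 parasites/well. DMSO stocks at 100 mg/mL, diluted 1:2 in medium to final 100–0.78 µg/mL. 48 h at 26 °C, then 2.5 mM resazurin (20 µL) for 3 h. Fluorescence read at ex 535/em 590 nm, with growth inhibition corrected for signal-to-noise. Triplicates; IC50 by probit analysis.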
(Resazurin is reduced to fluorescent resorufin, in cell work by metabolically active cells.)

Data set [3] in a line: Selectivity index, ratio of CC50 for mouse J774 cells to IC50 for promastigote form of Leishmania guyanensis 141/93. The data set is classed as functional. The essentials:
as §1

The test system of the next data set is Leishmania guyanensis. The data set is described as follows: Leishmanicidal activity against promastigote form of Leishmania guyanensis 141/93 after 48 hrs by resazurin dye-based fluorometric method. The data set is classed as functional. As to conditions: 141/93, 48 h. The essentials: as §2
Data set [4] can be described thus: Selectivity index, ratio of CC50 for mouse J774 cells to IC50 for promastigote form of Leishmania donovani MHOM/IN/80/DD8. The data set is classed as functional. The essentials:
as §1

For data set [5], the system named is Leishmania donovani. The data set is described as follows: Leishmanicidal activity against promastigote form of Leishmania donovani MHOM/IN/80/DD8 after 48 hrs by resazurin dye-based fluorometric method. The data set is classed as functional. As to conditions: MHOM/IN/80/DD8, 48 h. The essentials:
as §2

Data set [6] in a line: Cytotoxicity against mouse J774 cells assessed as reduction of cell viability after 48 hrs by resazurin dye-based fluorometric method. The data set is classed as toxicity. The gist of the method:
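J774 murine macrophages grown in RPMI-1640 with 10% heat-inactivated FBS, penicillin/streptomycin, 37 °C, 5% CO2, and harvested mechanically at pre-confluence. Seeded at 5×10^4 cells/well and allowed to attach 2 h. Compound added at 100–0.78 µg/mL (1:2 series, final), 48 h exposure. Resazurin 2.5 mM (20 µL) then 3 h, fluorescence read. Triplicates. CC50 = 50% viability loss versus untreated.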

The test system of data set [7] is Leishmania amazonensis. The data set is described as follows: Leishmanicidal activity against promastigote form of Leishmania amazonensis MHOM/Br/79/Maria after 48 hrs by resazurin dye-based fluorometric method. The data set is classed as functional. The gist of the method: as §2
Data set [8] in a line: Selectivity index, ratio of CC50 for mouse J774 cells to IC50 for amastigote form of Leishmania infantum MCAN/ES/96/BCN150 infected in mouse J774 cells. The data set is classed as functional. The essentials: as §1
Data set [9] is described as follows: Selectivity index, ratio of CC50 for mouse J774 cells to IC50 for amastigote form of Leishmania amazonensis MHOM/Br/79/Maria infected in mouse J774 cells. The data set is classed as functional. The gist of the method:
as §1

Data set [10] has as its system Leishmania infantum. Kind of data set: Leishmanicidal activity against amastigote form of Leishmania infantum MCAN/ES/96/BCN150 infected in mouse J774 cells after 48 hrs by resazurin dye-based fluorometric method. The data set is classed as functional, cell-based. As to conditions: MCAN/ES/96/BCN150, J774, 48 h. The essentials: (§3)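 5×10^4 macrophages in RPMI-1640 infected with 5×10^5 promastigotes. L. infantum infection was 48 h at 37 °C; L. amazonensis was 24 h at 33 °C then 24 h at 37 °C. Free parasites washed off with RPMI-HEPES pH 7.4. Compound at 100–0.78 µg/mL (final), 48 h at 37 °C. Cells lysed with 0.02% SDS, then 3 days at 26 °C in Schneider's medium. Resazurin 3 h, fluorescence read. Triplicates; IC50 by probit analysis.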

Data set [11] can be described thus: Selectivity index, ratio of CC50 for mouse J774 cells to IC50 for promastigote form of Leishmania amazonensis MHOM/Br/79/Maria. The data set is classed as functional. The essentials: as §1
Data set [12] relates to Leishmania amazonensis. Kind of data set: Leishmanicidal activity against amastigote form of Leishmania amazonensis MHOM/Br/79/Maria infected in mouse J774 cells after 48 hrs by resazurin dye-based fluorometric method. The data set is classed as functional, cell-based. As to conditions: J774, 48 h. The essentials:
as §3

The subject of data set [13] is Leishmania infantum. The data set is described as follows: Potency index, ratio of miltefosine IC50 to compound IC50 for amastigote form of Leishmania infantum MCAN/ES/96/BCN150 infected in mouse J774 cells. The data set is classed as functional.
The subject of another data set is Leishmania braziliensis. Kind of data set: Antileishmanial activity against amastigote form of Leishmania braziliensis MHOM/BR/1975/M2904 infected in mouse J774.2 cells after 72 hrs by Giemsa staining-based assay. As to conditions: MHOM/BR/75/M2904, J774.2, 72 h. The data set is classed as functional, cell-based.
In data set [14] the test system is Leishmania infantum. Kind of data set: Antileishmanial activity against amastigote form of Leishmania infantum MCAN/ES/2001/UCM-10 infected in mouse J774.2 cells after 72 hrs by Giemsa staining-based assay. As to conditions: MCAN/ES/2001/UCM-10, J774.2, 72 h. The data set is classed as functional, cell-based.
The test system of data set [15] is Leishmania donovani. The data set is described as follows: Antileishmanial activity against promastigote form of Leishmania donovani after 48 hrs by Alamar blue assay. The data set is classed as functional. The essentials:
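Promastigotes grown at 26 °C in Schneider's insect medium with 10% heat-inactivated FBS and penicillin/streptomycin, seeded at 2.5×10^5/well. Exposed to 1:2 serial dilutions (100–0.78 µg/mL final; DMSO stocks) for 48 h at 26 °C, then 2.5 mM resazurin added for 3 h. Fluorescence read at 535/590 nm; inhibition relative to untreated minus background. Triplicates; IC50 by probit; miltefosine reference.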

The IC50 is the point on the concentration scale where inhibition reaches its midpoint. Low readings indicate greater potency, high ones weaker potency. A word on the CC50: it is the concentration that lowers cell viability or growth by half. As to `CC(C)c1cc2c(cc1[N+](=O)[O-])[C@@]1(C)CCC[C@@](C)(CNC(=O)c3ccccc3)[C@@H]1CC2=O`, the “Ratio CC50/IC50” value is above 8 in data set [1]; above 5 in [3]; above 37 in data set [4]; above 11 in data set [8]; above 54 in data set [9]; above 16 in data set [11]. Moreover, the IC50 with Leishmania infantum [2] was found to be 23.9 µM; in the data set with Leishmania guyanensis, 38.5 µM; in the data set with Leishmania donovani [5], 5.4 µM; in the data set on Leishmania amazonensis [7], 12.2 µM; in the data set on Leishmania infantum [10] it was 17.5 µM; with Leishmania amazonensis [12], 3.7 µM. Moreover, the CC50 at 48 h in data set [6] was above 200 µM.

`CC(C)c1ccc2c(c1)C(=O)C[C@H]1[C@](C)(CNC(=O)c3ccccc3)CCC[C@]21C`: the “Ratio IC50” value in the data set with Leishmania infantum [13] was found to be 23. Also, the “Ratio CC50/IC50” value is reported as above 23 in [1]; above 23 in data set [3]; above 50 in [4]; above 80 in data set [8]; above 67 in data set [9]; above 41 in [11]. The IC50 stood at 8.7 µM in the data set with Leishmania infantum [2]; 8.6 µM in the data set with Leishmania guyanensis; 4 µM in the data set with Leishmania donovani [5]; 4.9 µM in the data set with Leishmania amazonensis [7]; 2.5 µM in the data set with Leishmania infantum [10]; 3 µM in the data set on Leishmania amazonensis [12]. The CC50 at 48 h in data set [6] is above 200 µM.

Regarding `CC(C)c1cc2c(cc1[N+](=O)[O-])[C@@]1(C)CCC[C@@](C)(CNC(=O)c3ccccc3)[C@@H]1CC2`, in the data set on Leishmania infantum [13], the “Ratio IC50” value worked out at 18. Further, the “Ratio CC50/IC50” value in data set [1] is given as above 18; in data set [3], above 2; in [4] it was above 62; in [8] it was above 61; in [9], above 57; in [11], above 10. In addition, the IC50 turned out to be 11.1 µM in the data set with Leishmania infantum [2]; 94.5 µM with Leishmania guyanensis; 3.2 µM in the data set with Leishmania donovani [5]; 20.7 µM with Leishmania amazonensis [7]; 3.3 µM with Leishmania infantum [10]; 3.5 µM with Leishmania amazonensis [12]. The CC50 at 48 h in data set [6] is above 200 µM.

Consider `CC(=O)NC[C@]1(C)CCC[C@]2(C)c3ccc(C(C)C)cc3CC[C@@H]12`, for which the CC50 at 48 h in data set [6] is 21.6 µM.

For the molecule `CC(C)c1ccc2c(c1)CC[C@H]1[C@](C)(CNC(=O)c3ccccc3)CCC[C@]21C`, the “Ratio CC50/IC50” value is given as above 64 in data set [1]; above 10 in data set [3]; above 90 in data set [4]; above 42 in data set [8]; above 40 in [9]; above 54 in [11]. In addition, the IC50 in the data set on Leishmania infantum [2] is 3.1 µM; in the data set on Leishmania guyanensis, 20.4 µM; in the data set with Leishmania donovani [5], 2.2 µM; in the data set on Leishmania amazonensis [7], 3.7 µM; in the data set with Leishmania infantum [10], 4.7 µM; in the data set with Leishmania amazonensis [12] it was 5 µM. Moreover, the CC50 at 48 h in data set [6] is above 200 µM.

With `COC(=O)C[C@@]1(C)CCC[C@]2(C)c3cc(O)c(C(C)C)cc3CC[C@@H]12`, the IC50 in the data set on Leishmania braziliensis and in the data set on Leishmania infantum [14] was 22.3 to 35 µM in each case.

For `CC(=O)NC[C@]1(C)CCC[C@]2(C)c3ccc(C(C)C)cc3C(=O)C[C@@H]12`, the CC50 at 48 h in data set [6] is 72.3 µM.

As to `CC(=O)NC[C@]1(C)CCC[C@]2(C)c3ccc(C(C)C)cc3-c3[nH]c4ccc(F)cc4c3[C@@H]12`, the “Ratio CC50/IC50” value in data set [1] worked out at 19.2; in data set [4], 10.3; in data set [11], 7.2. The IC50 in the data set on Leishmania infantum [2] is 1.5 µM; with Leishmania donovani [5] it was 2.8 µM; in the data set with Leishmania amazonensis [7], 4 µM. In data set [6], the CC50 at 48 h amounted to 28.8 µM.

Consider `CC(=O)NC[C@]1(C)CCC[C@]2(C)c3cc([N+](=O)[O-])c(C(C)C)cc3C(=O)C[C@@H]12`, for which, in [6], the 50% cytotoxic concentration (CC50) at 48 h was determined as 39.2 µM.

Consider `COC(=O)C[C@]1(C)CCC[C@]2(C)c3cc(O)c(C(C)C)cc3CC[C@@H]12`, for which the IC50 with Leishmania braziliensis and with Leishmania infantum [14] was 22.3 to 35 µM throughout.

Turning to `CC(=O)NC[C@]1(C)CCC[C@]2(C)c3cc([N+](=O)[O-])c(C(C)C)cc3CC[C@@H]12`, the CC50 at 48 h in [6] worked out at 13.7 µM.

For `CC(C)c1ccc2c(c1)CC[C@H]1[C@](C)(CN)CCC[C@]21C`, the CC50 at 48 h in data set [6] was determined as 14.5 µM.

As for `CC(C)c1cc2c(cc1O)[C@@]1(C)CCCC(C)(C)[C@@H]1CC2` [FERRUGINOL], the IC50 in the data set with Leishmania donovani [15] amounted to 12.2 µM.

Turning to `CCCCCCCCCCCCCCCCOP(=O)([O-])OCC[N+](C)(C)C` [MILTEFOSINE], the “Ratio CC50/IC50” value in [1] is 40.1; in [3], 7.5; in [4] it was 909; in [8] it was 2.3; in data set [9] it was 8.2; in data set [11] it was 2.9. Further, the IC50 in the data set on Leishmania infantum [2] worked out at 3.4 µM; with Leishmania guyanensis, 18.2 µM; in the data set with Leishmania donovani [5], 0.15 µM; in the data set on Leishmania amazonensis [7] it was 47.7 µM; in the data set on Leishmania infantum [10], 58.1 µM; in the data set with Leishmania amazonensis [12], 16.5 µM. In [6], the CC50 at 48 h worked out at 136 µM.
